Data from ChEMBL document CHEMBL4619772 (J Med Chem, 2020).

How the values were obtained:
[1] = Inhibition of pseudotyped HIV/EBOV GP infected in human A549 cells assessed as reduction in virus entry measured after 48 hrs by luciferase reporter gene assay; assay type: cell-based, Ebolavirus; settings: Orthoebolavirus, A549, 48 h
A549 [2] = assay: Inhibition of pseudotyped HIV/EBOV GP infected in human A549 cells assessed as reduction in virus entry at 12.5 uM measured after 48 hrs by luciferase reporter gene assay relative to control; assay type: cell-based; settings: Ebolavirus
Method in brief: (§1)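 Low-passage A549 cells are infected with HIV-based pseudovirions carrying EBOV or MARV GP and a luciferase reporter, with or without compound at 12.5 μM. […] Toremifene is the positive control.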

[3] = Inhibition of pseudotyped HIV/MARV GP infected in human A549 cells assessed as reduction in virus entry measured after 48 hrs by luciferase reporter gene assay; assay type: cell-based, Marburgvirus; settings: Orthomarburgvirus, A549, 48 h
A549 [4] = assay: Inhibition of pseudotyped HIV/MARV GP infected in human A549 cells assessed as reduction in virus entry at 12.5 uM measured after 48 hrs by luciferase reporter gene assay relative to control; assay type: cell-based; settings: Marburgvirus; method in brief: as §1
[5] = Selectivity index, ratio of CC50 for human A549 cells to EC50 for HIV/EBOV-GP infected in human A549 cells; assay type: toxicity, cell-based; settings: read-out: Ratio CC50/EC50
Method in brief: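 Ratio CC50/EC50. CC50 is A549 cytotoxicity by CellTiter 96 aqueous nonradioactive cell proliferation assay.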

Zaire ebolavirus [6] = assay: Antiviral activity against Ebola virus 1976 Mayinga infected in human HeLa cells pretreated for 1 hr followed by virus infection measured after 24 hrs by Hoechst staining-based immunofluorescence assay; assay type: functional, organism-based
Marburgvirus [7] = assay: Antiviral activity against Marburg virus Lake Victoria, 2005 Angola infected in human HeLa cells pretreated for 1 hr followed by virus infection measured after 24 hrs by Hoechst staining-based immunofluorescence assay; assay type: functional, organism-based, Lake Victoria marburgvirus; settings: Orthomarburgvirus, Angola2005, HeLa
[8] = Selectivity index, ratio of CC50 for human HeLa cells to EC50 for Ebola virus 1976 Mayinga in human HeLa cells; assay type: toxicity, cell-based; settings: read-out: Ratio CC50/EC50
[9] = Metabolic stability in human pooled plasma assessed as parent compound remaining at 20 uM after 60 mins by HPLC analysis; assay type: ADME, cell-free; settings: read-out: Stability
Method in brief: (§2)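 Stability is reported as % of compound remaining after 60 min incubation in plasma or liver microsomes, relative to t0.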

[10] = Metabolic stability in Sprague-Dawley rat pooled plasma assessed as parent compound remaining at 20 uM after 60 mins by HPLC analysis; assay type: ADME, cell-free; settings: read-out: Stability; method in brief: as §2
[11] = Metabolic stability in human liver microsomes assessed as parent compound remaining after 60 mins in presence of NADPH by HPLC analysis; assay type: ADME, Microsome; settings: read-out: Stability; method in brief: as §2
[12] = Metabolic stability in Fischer F344 rat liver microsomes assessed as parent compound remaining after 60 mins in presence of NADPH by HPLC analysis; assay type: ADME, Microsome; settings: read-out: Stability; method in brief: as §2
Cytochrome P450 3A4 [13] = biological target: T1, Cytochrome P450 3A4 (Homo sapiens, UniProt P08684); assay: Inhibition of recombinant human CYP3A4 expressed in baculovirus infected insect cell microsomes using fluorescent substrate in presence of NADPH by fluorescence assay; assay type: ADME
Method in brief: (§3)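 CYP3A4 inhibition IC50 is determined with 10 μM quinidine as positive inhibitor control, from three replicates; errors are estimated <10%.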

Cytochrome P450 2C9 [14] = biological target: T2, Cytochrome P450 2C9 (Homo sapiens, UniProt P11712); assay: Inhibition of recombinant human CYP2C9 expressed in baculovirus infected insect cell microsomes using fluorescent substrate in presence of NADPH by fluorescence assay; assay type: ADME
Method in brief: (§4)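 CYP2C9 inhibition IC50 is determined with 30 μM sulfaphenazole as positive inhibitor control, from three replicates; errors are estimated <10%.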

Zaire ebolavirus [15] = assay: Antiviral activity against Ebola virus 1976 Mayinga infected in African green monkey Vero cells pretreated for 1 hr followed by virus infection measured after 24 hrs by Hoechst staining-based immunofluorescence assay; assay type: functional, organism-based
[16] = Selectivity index, ratio of CC50 for African green monkey Vero cells to EC50 for Ebola virus 1976 Mayinga infected in African green monkey Vero cells; assay type: toxicity; settings: read-out: Ratio CC50/EC50
Zaire ebolavirus [17] = assay: Antiviral activity against Ebola virus 1976 Mayinga infected in African green monkey Vero cells; assay type: functional, organism-based
Marburgvirus [18] = assay: Antiviral activity against Marburg virus Lake Victoria, 2005 Angola infected in African green monkey Vero cells; assay type: functional, organism-based, Lake Victoria marburgvirus; settings: Orthomarburgvirus, Angola2005, Vero
Cytochrome P450 3A4 [19] = biological target: T1, Cytochrome P450 3A4; assay: Inhibition of recombinant human CYP3A4 expressed in baculovirus infected insect cell microsomes using vivid DBOMF as substrate preincubated for 10 mins followed by substrate addition and measured after 25 mins in presence of […] by fluorescence assay; assay type: ADME; method in brief: as §3
Cytochrome P450 2C9 [20] = biological target: T2, Cytochrome P450 2C9; assay: Inhibition of recombinant human CYP2C9 expressed in baculovirus infected insect cell microsomes using vivid BOMF as substrate preincubated for 10 mins followed by substrate addition and measured after 25 mins in presence of […] by fluorescence assay; assay type: ADME; method in brief: as §4

T2 sequence (P11712 whole entry): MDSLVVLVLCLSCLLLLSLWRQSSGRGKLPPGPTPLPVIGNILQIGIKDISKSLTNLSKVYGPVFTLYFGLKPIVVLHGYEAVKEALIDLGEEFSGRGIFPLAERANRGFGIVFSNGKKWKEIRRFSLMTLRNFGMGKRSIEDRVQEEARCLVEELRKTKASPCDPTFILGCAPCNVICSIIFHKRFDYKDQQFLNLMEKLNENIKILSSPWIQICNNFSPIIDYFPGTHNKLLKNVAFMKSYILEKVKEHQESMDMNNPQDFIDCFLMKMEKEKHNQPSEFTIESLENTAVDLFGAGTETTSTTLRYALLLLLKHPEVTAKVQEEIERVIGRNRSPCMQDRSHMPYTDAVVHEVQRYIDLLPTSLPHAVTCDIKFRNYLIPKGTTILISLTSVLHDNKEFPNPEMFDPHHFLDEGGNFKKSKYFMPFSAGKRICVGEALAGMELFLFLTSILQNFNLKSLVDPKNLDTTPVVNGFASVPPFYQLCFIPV
T1 sequence (P08684 whole entry): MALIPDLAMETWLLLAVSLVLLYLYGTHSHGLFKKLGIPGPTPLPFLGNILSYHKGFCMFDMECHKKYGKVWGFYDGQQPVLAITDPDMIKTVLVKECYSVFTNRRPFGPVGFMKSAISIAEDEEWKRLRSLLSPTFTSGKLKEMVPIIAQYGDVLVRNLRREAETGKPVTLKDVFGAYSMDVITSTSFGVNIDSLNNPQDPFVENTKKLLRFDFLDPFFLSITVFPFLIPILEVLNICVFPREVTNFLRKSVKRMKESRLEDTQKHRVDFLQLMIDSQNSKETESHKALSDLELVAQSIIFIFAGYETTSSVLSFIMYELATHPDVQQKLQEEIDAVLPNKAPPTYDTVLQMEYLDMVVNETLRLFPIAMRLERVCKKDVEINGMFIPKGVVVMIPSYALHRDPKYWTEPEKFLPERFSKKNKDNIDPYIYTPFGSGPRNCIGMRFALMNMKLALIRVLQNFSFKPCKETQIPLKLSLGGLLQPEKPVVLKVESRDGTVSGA

SMILES	EC50 [1] [µM]	inhibition (A549 [2]) [%]	EC50 [3] [µM]	inhibition (A549 [4]) [%]	selectivity ratio [5]	EC50 (Zaire ebolavirus [6]) [µM]	EC50 (Marburgvirus [7]) [µM]	selectivity ratio [8]	remaining at 1 h, 20 µM [9] [%]	remaining at 1 h, 20 µM [10] [%]	remaining at 1 h [11] [%]	remaining at 1 h [12] [%]	IC50 (Cytochrome P450 3A4 [13]) [µM]	IC50 (Cytochrome P450 2C9 [14]) [µM]	EC50 (Zaire ebolavirus [15]) [µM]	selectivity ratio [16]	EC50 (Zaire ebolavirus [17]) [µM]	EC50 (Marburgvirus [18]) [µM]	IC50 (Cytochrome P450 3A4 [19]) [µM]	IC50 (Cytochrome P450 2C9 [20]) [µM]
CC1CCN(c2ccc(NC(=O)c3ccc(CN4CCOCC4)cc3)cc2C(F)(F)F)CC1	0.012	99.3	0.18	92.3	2090	0.31	0.82	58	100	89	64	75	> 100	4.98						
COC(=O)c1ccc(NC(=O)c2ccc(CN3CCCCC3)cc2)cc1	9.86	74	0.53	90.7	15	> 25			63	78	54	0			2.83	35	< 10	< 10		
O=C(Nc1ccc(SC(F)(F)F)c(Cl)c1)c1ccc(CN2CCCCC2)cc1	1.27	99.9	1.61	99.8	5	1.12	2.4	14	100	88	90	94							15.1	4.49
CC(C)(C)c1ccc(NC(=O)c2ccc(CN3CCCCC3)cc2)c(C(C)(C)C)c1	0.48	99.5	2.34	85	76	0.59	2	227	85	82	17	99							> 100	18.6
O=C(Nc1ccc(C23CC4CC(CC(C4)C2)C3)cc1)c1ccc(CN2CCOCC2)cc1	0.018	99	2.79	72.5	5440	0.83	0.52	134	86	86	34	57	> 100	3.14						
